Laboratory results as given in the RNAGym collection of RNA variant scans (doi:10.1126/science.aae0568).
Fewer inactive variants are shown than the library holds.

B1: tRNA (parent)
chain: GUUCCGUUGGCGUAAUGGUAACGCGUCUCCCUCCUAAGGAGAAGACUGCGGGUUCGAGUCCCGUACGGAACG

Variants of: B1
Assay: yeast fitness relative to wild type (ratio to wild type); higher = fitter; tRNA-Arg(CCU), competitive growth, 37 C, YPD
Method in brief: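 Amplicons of the tRNA-Arg(CCU) gene were sequenced, 100-nucleotide paired-end, from the start population and from each end population of a pooled yeast competition. The competition, in six parallel replicates, lasted 24 hours in YPD at 37°C. Fitness relative to wild type was calculated from changes in genotype frequencies. Genotypes had to have ≥ 100 starting reads, and estimates < 0.5 were set to 0.5.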

Variant | yeast fitness
U3C U8C C30G U35C A42G C49U G56A G58A A70C | ≤ 0.5
U3A G9C C27G C34A | ≤ 0.5
U3C U7A G25A A42U U64A | ≤ 0.5
U3G A43U U54A A57C | 0.588
U3C C11G A21U G56A | ≤ 0.5
U3C A21U G38C | 0.668
U3A U19C | 0.875
U3C U13C U19A C22U G68C | ≤ 0.5
U3C A36G G39C C55U C66U | ≤ 0.5
U3C G10C C27U C66U | ≤ 0.5
U3A C30G A36G C46G | ≤ 0.5
U3G A20C A21G C61A | ≤ 0.5
U3A C11G C61A | ≤ 0.5
U3C C31U A70U | 0.865
U3A C66G | 0.669
U3A C27A C29G A65G | ≤ 0.5
U3A C4U C11A G44A | ≤ 0.5
U3A C11A C33U | 0.502
U3C G38C A40G | 0.501
U3A C5A G6C A37C A45U G68C | ≤ 0.5
U3C A15C A65C | ≤ 0.5
U3A G17A C22U | 0.559
U3C A21C A45C C49U | 0.532
U3C G25C G38A A42C G52A C62U | ≤ 0.5

Variant | yeast fitness
U3A C11U U13A G17C G18C A36C | ≤ 0.5
U3A G23A U32A | ≤ 0.5
U3C A40G G58C A70U | ≤ 0.5
U3G C31U C49U | 0.681
U3C A45U G51C | 0.574
U3A G48A A57U | 0.591
U3C C5G G51C | ≤ 0.5
U3G A45G A69U | 0.763
U3A G50C G51C G56A | ≤ 0.5
U3C C5U U7G C22U C27G G58A | ≤ 0.5
U3C A15C U47G U54A G58A | ≤ 0.5
U3C C61U G67A | 0.567
U3A C30G C33U C55U | ≤ 0.5
U3G C11G A15C C60U | ≤ 0.5
U3C C34G A40C A43U | ≤ 0.5
U3C U59A C61G | 0.587
U3A G6A A14U C33G | ≤ 0.5
U3C G25C C49U | 0.758
U3C A14U U28G | ≤ 0.5
U3G A37U G63A C66U | ≤ 0.5
U3C C27G C33A | 0.655
U3C U19G C27G C34A A42U | ≤ 0.5
U3A C5U C46A | 0.724
U3C C31A | 0.845

Variant | yeast fitness
U3A C5U C33G | 0.639
U3C C27U C33U C61A | ≤ 0.5
U3C C27G U28A | ≤ 0.5
U3C A40U A45U G52A | ≤ 0.5
U3C C5G A20G G63C C66G | ≤ 0.5
U3A C4U C33G C34G U54A | ≤ 0.5
U3A C11A A20G G39A G51A U53A G63C | ≤ 0.5
U3C G25C C33G C61G | ≤ 0.5
U3A C4U G25C A69C | ≤ 0.5
U3A C31U A40C U64A | ≤ 0.5
U3C C24A C66U | ≤ 0.5
U3A U19A C62U | 0.776
U3A C27A C30U G41C A43U C49A | ≤ 0.5
U3C U19A A57G | 0.624
U3C G9A U13G U26C | ≤ 0.5
U3C C22A G67A | 0.667
U3C A37U G51A C62U | ≤ 0.5
U3C C4U A15G U26A U32A C62U G67C | 0.613
U3A C33U A40C | ≤ 0.5
U3A C27U A37G G41C U64C A70C | ≤ 0.5
U3C C27G A45C | ≤ 0.5
U3A C5A A45C G50C U64C | 0.54
U3A U32A G39A C49G C55U | ≤ 0.5
U3C A20G A43G | 0.744

Variant | yeast fitness
U3A C5A C30G G38C C61A | 0.655
U3A G39A C49U | 0.559
U3A C22G C31G | ≤ 0.5
U3A U13C C49G | ≤ 0.5
U3G C4U C30U C33G C55U G68U | ≤ 0.5
U3G C11U A40C A45C U47C A57C C62U | ≤ 0.5
U3C G17C A40G C61U | ≤ 0.5
U3A G38A | 0.787
U3G C5G A20C | ≤ 0.5
U3A C33G A43G G58A G67A A69U | ≤ 0.5
U3A C11U A65C | 0.61
U3C U13G | 1.04
U3C U13A | 0.983
U3A C5A A45C G50C C61U G68A | ≤ 0.5
U3C C27U G50A | 0.648
U3A G6A U16A C24G A37U C49U G67A | ≤ 0.5
U3A G25A A37U C61A | ≤ 0.5
U3C U8A A15C | ≤ 0.5
U3C C5U U8C U13C C29U C46A A65U C66A | ≤ 0.5
U3C A14U A37U | ≤ 0.5
U3A C22G C24U C33A G58A | ≤ 0.5
U3C A20U C30U A37G | 0.633
U3C U19A C22U G63A | ≤ 0.5
U3C G23A C27G C33A | ≤ 0.5

Variant | yeast fitness
U3G C30G A40C C46U | 0.57
U3C A65G G68C | 0.561
U3C A15G C60G C62U | ≤ 0.5
U3A C5U C31A A45C C46G G52C | ≤ 0.5
U3G A14C C24G A36G | ≤ 0.5
U3C C5G G9A C11G C66U | ≤ 0.5
U3A G12C C24G | ≤ 0.5
U3C G50A | 0.961
U3C U16G C29U C46U G67C A69U | ≤ 0.5
U3C G12A G50A | 0.662
U3A U54C | 0.777
U3A G38C G41C A65G | 0.78
U3A C46U | 1
U3A C29G G50A | ≤ 0.5
U3C U16G G18A A43C U53A | ≤ 0.5
U3C G48C | 0.817
U3C G48A | 0.952
U3C A57C | 0.504
U3G C4G A70C | ≤ 0.5
U3G A36G G52A C66A A69U | ≤ 0.5
U3C C46A G67A A70C | 0.556
U3C U13A C31U G41A A57C A70U | ≤ 0.5
U3C A14C G44C G50C U54C C55A | ≤ 0.5
U3C C22U C55G U64A | ≤ 0.5

Variant | yeast fitness
U3A G6A C31U A40C | ≤ 0.5
U3C G10C C27U G68C | ≤ 0.5
U3C U26C | 0.886
U3C A14U A40G C61G | 0.567
U3C A45C C49U | 0.712
U3C G25U U59C A69C | 0.531
U3A U7C | 0.839
U3C G9C C11U C30G A43C U59A G67C A69C | ≤ 0.5
U3C U26C A42U C60G G67A | ≤ 0.5
U3A C55U | 0.876
U3C A43C A65U | 0.604
U3A C5A U8G G10A C31U U47C | 0.632
U3C G38A A45C | ≤ 0.5
U3C C4A G23A C31G A40C | ≤ 0.5
U3A G9C C46G | 0.533
U3A U28C C29G | ≤ 0.5
U3A U13A C22U C24U | ≤ 0.5
U3G C11A G23C G52C | ≤ 0.5
U3G C5U | 0.724
U3C C11G C34G A36C G52A C60G | ≤ 0.5
U3C C49A | 0.599
U3A G6C | 0.662
U3G C5A A20G C29U C31A C55U A57C | ≤ 0.5
U3C A40U | 0.976

Variant | yeast fitness
U3C C4U C27U C30A G41C C49A C55G C61A | ≤ 0.5
U3C A42C A69C | 0.978
U3A C61U | 0.924
U3A U26G | 0.781
U3A C4U C31A C66G G68C | ≤ 0.5
U3G C4U A20G U35A G58A G67U | ≤ 0.5
U3C G48A G67C | 0.653
U3C G12A C46U G52C | ≤ 0.5
U3A C5U A42G G52C A57G | ≤ 0.5
U3A G67A | 0.684
U3C G10U U26C A42U | ≤ 0.5
U3A G17C C29U | ≤ 0.5
U3C G12A A57C C61A A69C | ≤ 0.5
U3C C24U | 1.01
U3C G12A G48C | 0.558
U3G C29A U53A | ≤ 0.5
U3A G25A U26G | 0.535
U3A C4G A43G | ≤ 0.5
U3G A15G C34A A70G | 0.555
U3A G10C G17C A37C G50C | ≤ 0.5
U3A U26A C66U | ≤ 0.5
U3C G18A U53A U54G G67U | ≤ 0.5
U3C C31U G52A | 0.671
